In ChEMBL document CHEMBL4138124, “Antineoplastic Agents. 605. Isoquinstatins” (2018):
Numbered stars: 1 amine (or outer) side, 2 acyl side, 3 side chain; on linkers, the order of the positions; unused ones are H or OH. Square brackets hold non-standard residues; d marks the D form. Peptide text beside a SMILES is read from it. * marks the point of attachment. Dolaproine = CO[C@@H]([C@@H]1CCCN1)[C@@H](C)C(=O)O; Hexanoyl(6-maleimido) = O=C1C=CC(=O)N1CCCCCC(=O)*; Dil = CC[C@H](C)[C@H](NC)[C@@H](CC(=O)O)OC; PABC = O=C(OCc1ccc(N[*:1])cc1)[*:2]; Cit = NC(=O)NCCC[C@H](N)C(=O)O; NMeV = CN[C@H](C(=O)O)C(C)C; X1 = c1cc(CCN*)c2cnccc2c1; X2 = c1cc(CCN*)c2ccncc2c1; X3 = c1cc2ccc(CCN*)cc2cn1

Tests used:
Type in all cases: functional
NCI-H460 = assay: Growth inhibition of human NCI-H460 cells after 48 hrs by SRB assay; details: NCI-H460, 48 h
Procedure, shortened: (§1)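 Cells grown in RPMI1640 with 5% fetal bovine serum, seeded in 96-well plates and incubated 24 h before serial dilutions of compound were added. After a further 48 h, cells were fixed with trichloroacetic acid, stained with sulforhodamine B and read on a plate reader. GI50 (concentration giving 50% reduction in net protein increase) was calculated from optical density data.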

SF-268 = assay: Growth inhibition of human SF268 cells after 48 hrs by SRB assay; details: SF-268, 48 h; procedure, shortened: as §1
DU-145 = assay: Growth inhibition of human DU145 cells after 48 hrs by SRB assay; details: DU-145, 48 h; procedure, shortened: as §1
BXPC-3 = assay: Growth inhibition of human BxPC3 cells after 48 hrs by SRB assay; details: BXPC-3, 48 h; procedure, shortened: as §1
KM-20L2 = assay: Growth inhibition of human KM20L2 cells after 48 hrs by SRB assay; details: KM-20L2, 48 h; procedure, shortened: as §1
MCF7 = assay: Growth inhibition of human MCF7 cells after 48 hrs by SRB assay; details: MCF7, 48 h; procedure, shortened: as §1

SMILES: CC[C@H](C)[C@@H]([C@@H](CC(=O)N1CCC[C@H]1[C@H](OC)[C@@H](C)C(=O)NCCc1ccc2cccnc2c1)OC)N(C)C(=O)[C@@H](NC(=O)[C@H](C(C)C)N(C)C)C(C)C
- GI50 (NCI-H460): 1.19 nM
- GI50 (SF-268): 0.03 nM

SMILES: CC[C@H](C)[C@@H]([C@@H](CC(=O)N1CCC[C@H]1[C@H](OC)[C@@H](C)C(=O)NCCc1cccc2cnccc12)OC)N(C)C(=O)[C@@H](NC(=O)[C@H](C(C)C)N(C)C)C(C)C
- GI50 (NCI-H460): 17.3 nM
- GI50 (SF-268): 0.266 nM
- GI50 (DU-145): 2.79 nM
- GI50 (BXPC-3): 7.31 nM
- GI50 (KM-20L2): 0.385 nM
- GI50 (MCF7): 0.279 nM

SMILES: CC[C@H](C)[C@@H]([C@@H](CC(=O)N1CCC[C@H]1[C@H](OC)[C@@H](C)C(=O)NCCc1cccc2ccncc12)OC)N(C)C(=O)[C@@H](NC(=O)[C@H](C(C)C)N(C)C)C(C)C
- GI50 (NCI-H460): 9.03 nM
- GI50 (SF-268): 0.07 nM
- GI50 (DU-145): 0.053 nM
- GI50 (BXPC-3): 4.25 nM
- GI50 (KM-20L2): 0.146 nM
- GI50 (MCF7): 0.133 nM

SMILES: CC[C@H](C)[C@@H]([C@@H](CC(=O)N1CCC[C@H]1[C@H](OC)[C@@H](C)C(=O)NCCc1ccc2ccncc2c1)OC)N(C)C(=O)[C@@H](NC(=O)[C@H](C(C)C)N(C)C)C(C)C
- GI50 (NCI-H460): 9.3 nM
- GI50 (SF-268): 0.068 nM
- GI50 (DU-145): 0.033 nM
- GI50 (BXPC-3): 4.39 nM
- GI50 (KM-20L2): 0.399 nM
- GI50 (MCF7): 0.186 nM

SMILES: CC[C@H](C)[C@@H]([C@@H](CC(=O)N1CCC[C@H]1[C@H](OC)[C@@H](C)C(=O)NCCc1cccc2ccncc12)OC)N(C)C(=O)[C@@H](NC(=O)[C@@H](NC)C(C)C)C(C)C (H-[NMeV]V[Dil][Dolaproine]-X1)
- GI50 (NCI-H460): 122 nM
- GI50 (SF-268): 0.135 nM
- GI50 (DU-145): 0.42 nM
- GI50 (BXPC-3): 40.6 nM
- GI50 (KM-20L2): 0.542 nM
- GI50 (MCF7): 0.271 nM

SMILES: CC[C@H](C)[C@@H]([C@@H](CC(=O)N1CCC[C@H]1[C@H](OC)[C@@H](C)C(=O)NCCc1cccc2cnccc12)OC)N(C)C(=O)[C@@H](NC(=O)[C@@H](NC)C(C)C)C(C)C (H-[NMeV]V[Dil][Dolaproine]-X2)
- GI50 (NCI-H460): 42 nM
- GI50 (SF-268): 0.132 nM
- GI50 (DU-145): 0.677 nM
- GI50 (BXPC-3): 11 nM
- GI50 (KM-20L2): 0.271 nM
- GI50 (MCF7): 0.095 nM

SMILES: CC[C@H](C)[C@@H]([C@@H](CC(=O)N1CCC[C@H]1[C@H](OC)[C@@H](C)C(=O)NCCc1ccc2ccncc2c1)OC)N(C)C(=O)[C@@H](NC(=O)[C@@H](NC)C(C)C)C(C)C (H-[NMeV]V[Dil][Dolaproine]-X3)
- GI50 (NCI-H460): 54.2 nM
- GI50 (SF-268): 0.325 nM
- GI50 (DU-145): 0.122 nM
- GI50 (BXPC-3): 44.7 nM
- GI50 (KM-20L2): 0.569 nM
- GI50 (MCF7): 0.149 nM

SMILES: CC[C@H](C)[C@@H]([C@@H](CC(=O)N1CCC[C@H]1[C@H](OC)[C@@H](C)C(=O)NCCc1cccc2ccncc12)OC)N(C)C(=O)[C@@H](NC(=O)[C@H](C(C)C)N(C)C(=O)OCc1ccc(NC(=O)[C@H](CCCNC(N)=O)NC(=O)[C@@H](NC(=O)CCCCCN2C(=O)C=CC2=O)C(C)C)cc1)C(C)C ({Hexanoyl(6-maleimido)}-V[Cit][PABC][NMeV]V[Dil][Dolaproine]-X1)
- GI50 (NCI-H460): 2240 nM
- GI50 (SF-268): 16.5 nM
- GI50 (DU-145): 23.2 nM
- GI50 (BXPC-3): 524 nM
- GI50 (KM-20L2): 32.2 nM
- GI50 (MCF7): 22.4 nM

SMILES: CC[C@H](C)[C@@H]([C@@H](CC(=O)N1CCC[C@H]1[C@H](OC)[C@@H](C)C(=O)NCCc1cccc2cnccc12)OC)N(C)C(=O)[C@@H](NC(=O)[C@H](C(C)C)N(C)C(=O)OCc1ccc(NC(=O)[C@H](CCCNC(N)=O)NC(=O)[C@@H](NC(=O)CCCCCN2C(=O)C=CC2=O)C(C)C)cc1)C(C)C ({Hexanoyl(6-maleimido)}-V[Cit][PABC][NMeV]V[Dil][Dolaproine]-X2)
- GI50 (NCI-H460): 396 nM
- GI50 (SF-268): 9.72 nM
- GI50 (DU-145): 26.9 nM
- GI50 (BXPC-3): 307 nM
- GI50 (KM-20L2): 30.7 nM
- GI50 (MCF7): 21.7 nM

SMILES: CC[C@H](C)[C@@H]([C@@H](CC(=O)N1CCC[C@H]1[C@H](OC)[C@@H](C)C(=O)NCCc1ccc2ccncc2c1)OC)N(C)C(=O)[C@@H](NC(=O)[C@H](C(C)C)N(C)C(=O)OCc1ccc(NC(=O)[C@H](CCCNC(N)=O)NC(=O)[C@@H](NC(=O)CCCCCN2C(=O)C=CC2=O)C(C)C)cc1)C(C)C ({Hexanoyl(6-maleimido)}-V[Cit][PABC][NMeV]V[Dil][Dolaproine]-X3)
- GI50 (NCI-H460): 448 nM
- GI50 (SF-268): 9.72 nM
- GI50 (DU-145): 15.7 nM
- GI50 (BXPC-3): 149 nM
- GI50 (KM-20L2): 32.2 nM
- GI50 (MCF7): 18 nM
